Test results from paper PMC12466149 (eBioMedicine, 2025).
Entries after “also recorded” stand apart in the source; their conditions may differ.

Experiments:
SH-SY5Y APPSWE cells = assay: Mitochondrial stress test; assay type: cell-based, human; conditions: rotenone 256 nM
Summary of the method: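 For SH-SY5Y cells stably expressing APPSWE, cells were held 1 h at 37 °C without CO2 in XF DMEM pH 7.4 (1 mM pyruvate, 2 mM glutamine, 10 mM glucose). OCR was recorded basally, then after oligomycin A and FCCP (each titrated over 0.5–3 μM) and 0.5 μM rotenone plus 0.5 μM antimycin A. Hoechst (5 μM final) was used for cell-count normalisation. SRC = maximal minus basal OCR.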

MC65 Tet-On cells [1] = assay: Cytotoxicity in MC65 Tet-On cells; assay type: cell-based, human; conditions: 32 nM rotenone
Summary of the method: (§1)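 MC65 human neuroblastoma cells in high-glucose DMEM with 10% FBS, 1 mM pyruvate and nonessential amino acids, 5% CO2, 37 °C. Tet-Off (Aβ expressed) cells got test compound at 2 nM–5 μM, optionally after 30 min pretreatment with 32 nM rotenone. Tet-On cells got vehicle or 32 nM rotenone. Viability at 3 days by MTT: 0.25 mg/ml, 4 h at 37 °C, solubilised in HCl/isopropanol, read at 570 nm. Tet-On vehicle set as 100%.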

MC65 Tet-On cells [2] = assay: Real-time respirometry; assay type: cell-based, human
[3] = test system: MC65 Tet-Off cells (Aβ expressed); assay: Protection against Aβ toxicity in MC65 Tet-Off cells; assay type: cell-based, human; conditions: any concentration of rotenone; data not shown
Summary of the method: as §1

[4] = test system: mitochondrial complex I (mtCI); assay: mtCI activity in isolated brain mitochondria; assay type: biochemical, mouse; conditions: 1 μM rotenone
Summary of the method: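 Mouse brain mitochondria isolated by differential centrifugation (5900×g 4 min, then 12,000×g 10 min, 4 °C) in mannitol/sucrose/HEPES-Tris/EGTA medium, pH 7.4, with BSA and 0.02% digitonin. Complex I activity measured spectrophotometrically at 25 °C as oxidation of 0.15 mM NADH at 340 nm. Buffer: sucrose/Tris-HCl pH 7.5/KCl with 10 μM cytochrome c, 40 μg/ml alamethicin and 1 mM MgCl2.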

C=C(C)[C@H]1Cc2c(ccc3c2O[C@@H]2COc4cc(OC)c(OC)cc4[C@@H]2C3=O)O1 [rotenone]
Spare respiratory capacity (SRC) (SH-SY5Y APPSWE cells): did not improve SRC | Cytotoxicity (MC65 Tet-On cells [1]): show no toxicity; also recorded: did not induce cell death | Reduction of OCR (MC65 Tet-On cells [2]; 32 nM rotenone, within 30 min): 50% | Effect on respiration (MC65 Tet-On cells [2]; kinetic injection): immediately blocked respiration | Protection against Aβ toxicity [3]: did not protect | mtCI inhibition (in words) [4]: complete inhibition; also recorded: completely inhibits
